In ChEMBL document CHEMBL3272033, “Physicochemical and pharmacological studies of some 8-substituted decahydroisoquinolines” (J Med Chem, 1976):

Experiments:
[1] = Therapeutic index, ratio of LD50 for toxicity to ED50 for antiarrhythmic activity in ip dosed Swiss-Webster albino mouse; type: organism-based, Heart; conditions: in vivo, read-out: Ratio LD50/ED50
[2] = test system: Heart; test: Antiarrhythmic activity in Hartley guinea pig atria assessed as change in maximum driving rate at 36.6 uM/l after 5 mins; type: functional, Cavia porcellus
Method in brief: (§1)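 Spontaneously beating isolated atria held under initial tension; bath fluid changed every 10 min; stabilised about 1 h. Maximum driving rate found with 1-ms square pulses at 50% above threshold voltage, 10 s every 30 s; the frequency just before failure of following is the MDR. Control is the mean of two determinations. Spontaneous rate recorded by tachograph. Values are % change from control at peak response, generally 5–30 min.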

[3] = test system: Heart; test: Antiarrhythmic activity in Hartley guinea pig atria assessed as change in maximum driving rate at 73.2 uM/l after 5 mins; type: functional, Cavia porcellus; method in brief: as §1
[4] = species on record: Homo sapiens; test: Drug absorption in buccal cavity in human at pH 7.50 after 5 mins by UV spectrometry; type: ADME, organism-based; conditions: in vivo, other, pH 7.5, 5 min
Method in brief: (§2)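 3 mg compound in 25 ml buffer (0.1 M phosphate pH 5.50 or 7.50; tetraborate pH 9.30) swished in the mouth for 5 min, expelled, and combined with a 10 ml water rinse. Made up to 50 ml; aliquot basified to pH 10 and ether-extracted, then back-extracted into 0.1 N HCl. UV absorbance read at λmax against Beer's law plots; the unrecovered fraction is taken as % absorbed. One to three subjects.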

[5] = test system: Heart; test: Antiarrhythmic activity in Hartley guinea pig atria assessed as change in spontaneous rate at 73.2 uM/l after 5 mins; type: functional, Cavia porcellus; method in brief: as §1
[6] = test system: Homo sapiens; test: Toxicity in human assessed as numbness at 5 x 10' -5 M administered topically to buccal cavity measured up to 15 to 20 mins; type: organism-based; conditions: in vivo, topical_or_ocular, 50 µM
[7] = species on record: Homo sapiens; test: Drug absorption in buccal cavity in human at pH 9.3 after 5 mins by UV spectrometry; type: ADME, organism-based; conditions: in vivo, other, pH 9.3, 5 min; method in brief: as §2
[8] = Dissociation constant, pKa of the compound in 0.01 M potassium hydrogen phthalate; type: physicochemical
Method in brief: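 pKa by potentiometric titration with 0.01 M potassium hydrogen phthalate in a thermostated vessel, stirred, under nitrogen bubbling, using glass and calomel electrodes. pKa is the mean pH at half-neutralization from four titrations. Endpoints were taken from parallel tangents on either side of the inflection.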

[9] = test system: Heart; test: Antiarrhythmic activity in Hartley guinea pig atria assessed as change in spontaneous rate at 36.6 uM/l after 5 mins; type: functional, Cavia porcellus; method in brief: as §1
[10] = test system: Heart; test: Antiarrhythmic activity in Hartley guinea pig atria assessed as reversible decrease in maximum driving rate compound treated for 5 mins measured up to 2 hrs post washout; type: functional, tissue-based; conditions: Cavia porcellus
Method in brief: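 After compound exposure the bath was washed out. Two MDR determinations were made every 15 min for up to 2 h to follow reversibility and recovery toward control. Bath fluid was changed every 10 min.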

[11] = test system: Mus musculus; test: Toxicity in ip dosed Swiss-Webster albino mouse; type: organism-based; conditions: in vivo
[12] = species on record: Homo sapiens; test: Drug absorption in buccal cavity in human at pH 5.50 after 5 mins by UV spectrometry; type: ADME, organism-based; conditions: in vivo, other, pH 5.5, 5 min; method in brief: as §2
[13] = test system: Mus musculus; test: Antiarrhythmic activity in ip dosed Swiss-Webster albino mouse assessed as prevention of chloroform-induced ventricular fibrillation; type: functional, Heart
[14] = test system: Heart; test: Antiarrhythmic activity in Hartley guinea pig atria assessed as change in spontaneous rate at 55.0 uM/l after 5 mins; type: functional, Cavia porcellus; method in brief: as §1
[15] = test system: Heart; test: Antiarrhythmic activity in Hartley guinea pig atria assessed as change in maximum driving rate at 55.0 uM/l after 5 mins; type: functional, Cavia porcellus; method in brief: as §1
[16] = Effect on transmembrane action potential in dog purkinje cells assessed as change in amplitude at 20 mg/l after 20 mins in presence of 2.7 mM/l K+ relative to control; type: functional, Canis lupus familiaris
Method in brief: (§3)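 Purkinje false tendons with attached myocardium came from adult dogs (10–15 kg) anesthetized with pentobarbital 30 mg/kg iv. Tissue was bathed in Tyrode (KCl 2.7 or 5.4 mM) gassed with 95% O2-5% CO2 at 37 °C and impaled with glass microelectrodes. Compound was given as a bolus to the final bath concentration, with records at 2–20 min. Two preparations per compound; % change from control at 20 min.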

[17] = Effect on transmembrane action potential in dog purkinje cells assessed as average rising velocity at 20 mg/l after 20 mins in presence of 5.4 mM/l K+ relative to control; type: functional, Canis lupus familiaris
Method in brief: (§4)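 Canine Purkinje false-tendon preparations from pentobarbital-anesthetized dogs, in oxygenated Tyrode at 37 °C with KCl 2.7 or 5.4 mM. Compound given by bolus to the final bath concentration. TMAP recorded by intracellular glass microelectrode before dosing and 2–20 min after. ARV of phase 0 (V/s) and activation time (ms) expressed as % change from control at 20 min. Two preparations per compound.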

[18] = Effect on transmembrane action potential in dog purkinje cells assessed as average rising velocity at 20 mg/l after 20 mins in presence of 2.7 mM/l K+ relative to control; type: functional, Canis lupus familiaris; method in brief: as §4
[19] = Effect on transmembrane action potential in dog purkinje cells assessed as average rising velocity at 10 mg/l after 20 mins in presence of 2.7 mM/l K+ relative to control; type: functional, Canis lupus familiaris; method in brief: as §4
[20] = Effect on transmembrane action potential in dog purkinje cells assessed as change in amplitude at 10 mg/l after 20 mins in presence of 2.7 mM/l K+ relative to control; type: functional, Canis lupus familiaris; method in brief: as §3
[21] = Effect on transmembrane action potential in dog purkinje cells assessed as change in activation time at 10 mg/l after 20 mins in presence of 2.7 mM/l K+ relative to control; type: functional, Canis lupus familiaris; method in brief: as §4
[22] = Effect on transmembrane action potential in dog purkinje cells assessed as change in activation time at 10 mg/l after 20 mins in presence of 5.4 mM/l K+ relative to control; type: functional, Canis lupus familiaris; method in brief: as §4
[23] = Effect on transmembrane action potential in dog purkinje cells assessed as change in amplitude at 10 mg/l after 20 mins in presence of 5.4 mM/l K+ relative to control; type: functional, Canis lupus familiaris; method in brief: as §3
[24] = Effect on transmembrane action potential in dog purkinje cells assessed as change in amplitude at 20 mg/l after 20 mins in presence of 5.4 mM/l K+ relative to control; type: functional, Canis lupus familiaris; method in brief: as §3
[25] = Effect on transmembrane action potential in dog purkinje cells assessed as change in activation time at 20 mg/l after 20 mins in presence of 2.7 mM/l K+ relative to control; type: functional, Canis lupus familiaris; method in brief: as §4
[26] = Effect on transmembrane action potential in dog purkinje cells assessed as average rising velocity at 10 mg/l after 20 mins in presence of 5.4 mM/l K+ relative to control; type: functional, Canis lupus familiaris; method in brief: as §4
[27] = Effect on transmembrane action potential in dog purkinje cells assessed as change in activation time at 20 mg/l after 20 mins in presence of 5.4 mM/l K+ relative to control; type: functional, Canis lupus familiaris; method in brief: as §4
[28] = test system: Heart; test: Antiarrhythmic activity in Hartley guinea pig atria assessed as change in spontaneous rate at 32.5 uM/l after 5 mins; type: functional, Cavia porcellus; method in brief: as §1
[29] = test system: Heart; test: Antiarrhythmic activity in Hartley guinea pig atria assessed as change in maximum driving rate at 32.5 uM/l after 5 mins; type: functional, Cavia porcellus; method in brief: as §1
[30] = test system: Heart; test: Antiarrhythmic activity in Hartley guinea pig atria assessed as change in spontaneous rate at 65.0 uM/l after 5 mins; type: functional, Cavia porcellus; method in brief: as §1
[31] = test system: Heart; test: Antiarrhythmic activity in Hartley guinea pig atria assessed as change in maximum driving rate at 65.0 uM/l after 5 mins; type: functional, Cavia porcellus; method in brief: as §1
[32] = Effect on transmembrane action potential in dog purkinje cells assessed as change in activation time at 30 mg/l after 20 mins in presence of 2.7 mM/l K+ relative to control; type: functional, Canis lupus familiaris; method in brief: as §4
[33] = test system: Heart; test: Antiarrhythmic activity in Hartley guinea pig atria assessed as change in maximum driving rate at 58.6 uM/l after 5 mins; type: functional, Cavia porcellus; method in brief: as §1
[34] = Effect on transmembrane action potential in dog purkinje cells assessed as change in amplitude at 30 mg/l after 20 mins in presence of 2.7 mM/l K+ relative to control; type: functional, Canis lupus familiaris; method in brief: as §3
[35] = test system: Heart; test: Antiarrhythmic activity in Hartley guinea pig atria assessed as change in spontaneous rate at 58.6 uM/l after 5 mins; type: functional, Cavia porcellus; method in brief: as §1
[36] = Effect on transmembrane action potential in dog purkinje cells assessed as average rising velocity at 30 mg/l after 20 mins in presence of 2.7 mM/l K+ relative to control; type: functional, Canis lupus familiaris; method in brief: as §4
[37] = test system: Heart; test: Antiarrhythmic activity in Hartley guinea pig atria assessed as change in spontaneous rate at 61.6 uM/l after 5 mins; type: functional, Cavia porcellus; method in brief: as §1
[38] = test system: Heart; test: Antiarrhythmic activity in Hartley guinea pig atria assessed as change in spontaneous rate at 30.8 uM/l after 5 mins; type: functional, Cavia porcellus; method in brief: as §1
[39] = test system: Heart; test: Antiarrhythmic activity in Hartley guinea pig atria assessed as change in maximum driving rate at 61.6 uM/l after 5 mins; type: functional, Cavia porcellus; method in brief: as §1
[40] = test system: Heart; test: Antiarrhythmic activity in Hartley guinea pig atria assessed as change in spontaneous rate at 15.4 uM/l after 5 mins; type: functional, Cavia porcellus; method in brief: as §1
[41] = test system: Heart; test: Antiarrhythmic activity in Hartley guinea pig atria assessed as change in maximum driving rate at 15.4 uM/l after 5 mins; type: functional, Cavia porcellus; method in brief: as §1
[42] = test system: Heart; test: Antiarrhythmic activity in Hartley guinea pig atria assessed as change in maximum driving rate at 30.8 uM/l after 5 mins; type: functional, Cavia porcellus; method in brief: as §1

Row | SMILES | selectivity ratio [1] | Drug absorption [4] [%] | Activity [6] | Drug absorption [7] [%] | pKa [8] | Activity [10] | LD50 [11] | Drug absorption [12] [%] | ED50 [13] [µmol/kg] | also measured
1 | CN1CC[C@H]2CCC[C@@H](OC(=O)c3ccccc3)[C@H]2C1 (relative stereo) | 3.7 | 46 | Toxic | 81.8 | 9.05 | Dose-dependent effect | 900 | 29.7 | 245 | Activity [2]: -24.5%; Activity [3]: -55.5%; Activity [5]: -57.8%; Activity [9]: -23%
2 | COc1cc(C(=O)O[C@@H]2CCC[C@@H]3CCN(C)C[C@@H]32)cc(OC)c1OC (mixture of isomers) | 2.6 | 38.2 | Toxic | 70.7 | 8.91 | – | 421 | 21.2 | 162 | Activity [14]: -53.2%; Activity [15]: -32.3%
3 | COc1cc(C(=O)O[C@@H]2CCC[C@@H]3CCN(C)C[C@H]32)cc(OC)c1OC (mixture of isomers) | 4.5 | 19.7 | Toxic | 69.5 | 8.82 | – | 338 | 17.1 | 74 | Activity [16]: -15%; Activity [17]: -71%; Activity [18]: -58%; Activity [19]: -6%; Activity [20]: -12%; Activity [21]: 131%; Activity [22]: 530%; Activity [23]: -7%; Activity [24]: -17%; Activity [14]: -42.4%; Activity [15]: -54.5%; Activity [25]: 389%; Activity [26]: -50%; Activity [27]: 300%
4 | CN1CC[C@H]2CCC[C@@H](OC(=O)c3ccc(Cl)cc3)[C@H]2C1 (mixture of isomers) | 4.7 | 43.7 | Toxic | 86.5 | 8.9 | Dose-dependent effect | 1200 | 13.7 | 257 | Activity [28]: -48.6%; Activity [29]: -32.2%; Activity [30]: -52.3%; Activity [31]: -53.3%
5 | CN1CC[C@H]2CCC[C@@H](NC(=O)c3ccc(Cl)c(Cl)c3)[C@@H]2C1 (mixture of isomers) | 12.7 | 25.7 | – | 59.3 | – | – | 1304 | 20.5 | 104 | Activity [32]: 81%; Activity [33]: -45%; Activity [34]: -23%; Activity [17]: -58%; Activity [35]: -41.2%; Activity [36]: -72%; Activity [22]: 18%; Activity [23]: -11%; Activity [24]: -5%; Activity [26]: -30%; Activity [27]: 42%
6 | CN1CC[C@H]2CCC[C@@H](OC(=O)c3ccc(Cl)cc3)[C@@H]2C1 (mixture of isomers) | 5.2 | 42.7 | Toxic | 84.7 | 8.75 | – | 757 | 17.4 | 146 | Activity [30]: -60.5%; Activity [31]: -55.8%
7 | C=C[C@H]1CN2CC[C@H]1C[C@@H]2[C@@H](O)c1ccnc2ccc(OC)cc12 [QUINIDINE] | – | – | – | – | – | Dose-dependent effect | – | – | 160 | Activity [37]: -36.1%; Activity [38]: -28.6%; Activity [39]: -36.3%; Activity [40]: -18.8%; Activity [41]: -13.3%; Activity [42]: -22.8%
